High-throughput results (PubChem BioAssay)
This is a sample that favours compounds with a hit; in the whole collection about 4.8% have one here.
PAFAH2 inh: PAFAH2 enzyme inhibitors, primary screen, biochemical, fluorescence polarization, human. Platelet-activating factor acetylhydrolase 2, cytoplasmic (Homo sapiens), Q99487. inhibition, % at 3.39 µM. 340,000 tested, 0.99% active. recombinant PAFAH2, FP-rhodamine activity probe;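 active means inhibition above the mean over all tested compounds plus 3 SD, cut at about 30% in these data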;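 further: inhibitors block probe labeling of enzyme so polarization drops; 0% = enzyme with DMSO and 100% = wells lacking PAFAH2 protein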
pPAFAH inh: pPAFAH enzyme inhibitors, primary screen, biochemical, fluorescence polarization, human. Platelet-activating factor acetylhydrolase (Homo sapiens), Q13093. recombinant pPAFAH, FP-rhodamine probe fluorescence polarization. inhibition, % at 3.39 µM. 330,000 tested, 1.5% active. AID 463082, 2010;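 active means inhibition above the mean inhibition across the screen plus 3 SD, cut at about 25% in these data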;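 further: inhibitors block binding of the rhodamine activity-based probe so polarization drops; 0% = enzyme with DMSO and 100% = wells lacking pPAFAH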
Target sequence (Q13093 whole entry, looked up): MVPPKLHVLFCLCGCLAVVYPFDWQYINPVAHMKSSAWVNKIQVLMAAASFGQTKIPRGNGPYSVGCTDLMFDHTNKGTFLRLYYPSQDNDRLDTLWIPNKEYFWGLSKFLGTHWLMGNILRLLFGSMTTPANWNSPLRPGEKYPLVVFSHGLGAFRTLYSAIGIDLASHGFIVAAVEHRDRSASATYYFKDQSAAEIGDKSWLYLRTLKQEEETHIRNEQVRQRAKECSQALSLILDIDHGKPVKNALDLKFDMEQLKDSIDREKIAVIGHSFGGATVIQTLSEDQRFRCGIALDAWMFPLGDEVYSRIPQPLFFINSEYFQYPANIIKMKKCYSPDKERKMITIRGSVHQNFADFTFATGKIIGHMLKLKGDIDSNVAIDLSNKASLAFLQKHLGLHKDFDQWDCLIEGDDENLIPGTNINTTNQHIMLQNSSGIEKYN
PAFAH1B2 FP inh: PAFAH1B2 enzyme inhibitors, primary screen, biochemical, fluorescence polarization, human; AID 492953, 2010; 340,000 tested, 1.2% active; Platelet-activating factor acetylhydrolase IB subunit alpha2 (Homo sapiens), P68402; inhibition, % at 3.39 µM; recombinant PAFAH1B2, FP-rhodamine activity probe;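 active means inhibition above the mean of all tested compounds plus 3 SD, cut at about 24% in these data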;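 further: 0% = enzyme with DMSO and 100% = wells lacking PAFAH1B2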
UCH37 DUB inh: inhibitors of human UCH37 deubiquitinase, primary screen, biochemical, Ub-AMC cleavage, fluorescence. inhibition, % (concentration not given with the values). 330,000 tested, 0.33% active. purified proteasome/UCH37. Ubiquitin carboxyl-terminal hydrolase isozyme L5 (Homo sapiens), Q9Y5K5;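 active means mean inhibition over replicate wells above about 20%, limit read from the data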;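 further: 0% = compound-free wells with enzyme and 100% = wells lacking proteasome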
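system = Proteasome-associated human UCH37 deubiquitinase | amount = 0.15 nM proteasome as dispensed | medium = pH 7.4 Tris-HCl (50 mM) with ovalbumin, ATP-MgCl2, DTT | incubation = 30 min preincubation with enzyme, 25 min cleavage at room temperature | detection = AMC fluorescence 355/460 nm | read-out basis = percent inhibition | controls = no-proteasome and no-compound wells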
PAFAH1B3 FP inh: PAFAH1B3 enzyme inhibitors, primary screen, biochemical, fluorescence polarization, human; Platelet-activating factor acetylhydrolase IB subunit alpha1 (Homo sapiens), Q15102; recombinant PAFAH1B3, FP-rhodamine probe; inhibition, % at 3.39 µM; 340,000 tested, 0.28% active;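 active means inhibition above the screen-wide average of all tested compounds plus 3 SD, cut at about 25% in these data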;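 further: 0% = enzyme with DMSO only and 100% = wells lacking PAFAH1B3 protein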
Target sequence (Q15102 whole entry, looked up): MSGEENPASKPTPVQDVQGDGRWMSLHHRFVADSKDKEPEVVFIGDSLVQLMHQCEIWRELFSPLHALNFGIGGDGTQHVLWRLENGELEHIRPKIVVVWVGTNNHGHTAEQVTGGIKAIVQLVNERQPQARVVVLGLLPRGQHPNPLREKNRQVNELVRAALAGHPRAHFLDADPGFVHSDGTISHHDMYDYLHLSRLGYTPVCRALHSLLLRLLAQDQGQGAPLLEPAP
GRIN3A LBD mod: binders of NR3A ligand-binding domain, primary screen, biophysical, differential scanning fluorimetry, uHTS; Tm shift relative to glycine control, % at 25 µM; NR3A LBD differential scanning fluorimetry, Tm shift; 0% = protein alone, 100% = glycine-bound protein; 340,000 tested, 2.5% active; Glutamate receptor ionotropic, NMDA 3A (GRIN3A) ligand-binding domain; AID 1259313, 2017;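 active means melting temperature shift of at least 10% of the positive control shift, at one fixed dose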
Starred values were filed as active, the others as inactive; x = not tested or not shown.

SMILES | PAFAH2 inh | pPAFAH inh | PAFAH1B2 FP inh | UCH37 DUB inh | PAFAH1B3 FP inh | GRIN3A LBD mod
COc1ccc(C)cc1NC(=O)C(=O)NN=C(C)CC(=O)Nc1cccnc1 | x | x | x | 3 | x | x
O=C(NCCN1CCOCC1)c1ccc(/C=C2\Sc3ccccc3N(Cc3ccccc3F)C2=O)cc1 | -8 | 33* | -1 | -21 | 2 | -13
COc1cccc(NC(=S)N(Cc2cccc(Br)c2)CC2CCC(C(=O)O)CC2)c1 (stereo not given) | -6 | 4 | 1 | 1 | 2 | 17*
Cn1c(-c2c(N)n(CCc3ccccc3)c3nc4ccccc4nc23)nc2ccccc21 | 11 | 6 | 4 | -103 | 13 | 11*
CC(=O)NCc1ccc(C(=O)COC(=O)COc2ccc(Cl)c(C)c2)s1 | 4 | 27* | 5 | 1 | 6 | -2
CSCC[C@H](NC(=O)OC(C)(C)C)C(=O)NN=Cc1cc2ccc(C)cc2nc1Cl | x | x | x | -72 | x | x
COc1cc(NC(=O)CN2C(=O)C(=O)N(CC(C)C)C2=O)cc(OC)c1 | 7 | x | 7 | -1 | 2 | 29*
COCCn1c(=S)[nH]c2sc3c(c2c1=O)CCC(C)C3 (stereo not given) | 19 | 8 | 6 | 5 | 4 | 1
O=C(c1cn(-c2ccccc2)nc1-c1cccnc1)N1CCN(S(=O)(=O)c2ccc(Cl)cc2)CC1 | -4 | x | 29* | -1 | 4 | 0
CCn1c(C)nc2cc(C(=O)NN=Cc3ccccc3C)ccc21 | x | x | x | 2 | x | x
COc1ccc(NC(=S)N(Cc2cccc(Br)c2)CC2CCC(C(=O)O)CC2)cc1 (stereo not given) | 0 | 7 | 6 | 1 | -1 | 12*
Cc1ccc(NC(=O)Nc2cccc(F)c2)nc1 | 11 | x | 4 | 5 | 4 | 21*
CC(ON=Cc1ccccc1OC(F)F)C(=O)Nc1cccc(S(=O)(=O)N2CCOCC2)c1 (stereo not given) | x | x | x | -1 | x | x
Cc1cccc2cc(C(c3nnnn3Cc3ccccc3)N3CCN(C)CC3)c(=O)[nH]c12 (stereo not given) | 4 | 5 | 8 | -17 | 2 | 2
Cc1ccc(S(=O)(=O)N(C)C)cc1NC(=O)COC(=O)C1=COCCO1 | 27 | -4 | 1 | 3 | 4 | 1
O=C(Nc1cccc(F)c1)Nc1ccc2c(c1)OCO2 | -2 | x | 4 | 0 | 9 | 37*
Cc1ccc(C=NNc2nc3ccccc3[nH]2)s1 | x | x | x | 0 | x | x
CCn1c(CSc2nc3ccccc3[nH]2)nc2cc(C(=O)O)ccc21 | 19 | 14 | 18 | -54 | 11 | -1
Cc1ccc(N=Nc2ccc3ccccc3c2O)cc1 | 35* | -1 | 86* | 9 | 52* | -8
Cc1cc(C(=O)NN=C/C(Br)=C/c2ccccc2)c(C)o1 | x | x | x | 1 | x | x
Cc1cc(N(C)N=Cc2ccccc2O)nc(-c2ccccc2O)n1 | x | x | x | -16 | x | x
CC(C)Cn1c(C23CC4CC(CC(C4)C2)C3)n[nH]c1=S | 5 | -2 | 28* | 3 | -1 | 0
CC(=NOC(=O)c1c(-c2ccccc2Cl)noc1C)c1nccs1 | x | x | x | -1 | x | x
CCOC(=O)c1sc2ccccc2c1OC(=O)c1ccccc1 | 3 | 1 | 1 | 3 | 2 | 14*
Cc1sc(NC(=O)c2ccccc2)c(C(=O)c2ccccc2)c1C | 4 | 11 | 2 | 4 | 7 | 0
SMILES | PAFAH2 inh | pPAFAH inh | PAFAH1B2 FP inh | UCH37 DUB inh | PAFAH1B3 FP inh | GRIN3A LBD mod
CCOc1ccc(OCc2ccc(C(=O)NN=C(C)c3ccccn3)cc2)cc1 | x | x | x | 1 | x | x
O=C(NN=Cc1ccccc1[N+](=O)[O-])c1ccc(COc2ccccc2-c2ccccc2)cc1 | x | x | x | 6 | x | x
CCN(CC(=O)NCc1cccs1)C(=O)CCCOc1ccccc1 | -5 | -5 | 6 | 5 | 7 | 1
O=c1c2cnn(-c3ccccc3)c2nnn1N=Cc1cccnc1 | x | x | x | 3 | x | x
COc1cc(Br)c(/C=C/c2ccc3cccc(O)c3n2)cc1OC | 1 | 7 | 5 | 3 | 9 | 3
Cc1cc(C)n(Cc2ccc(NC(=O)c3ccc(COc4ccccc4Br)cc3)cc2)n1 | -37 | -39 | -14 | -1 | -20 | 10*
Cc1cc(NS(=O)(=O)c2ccc(NC(=O)Nc3cccc(Cl)c3)cc2)no1 | -4 | -3 | 3 | 5 | 0 | 21*
COc1ccc(C=NNC(=O)c2ccncc2)cc1[N+](=O)[O-] | x | x | x | 5 | x | x
COc1ccc(NC(=O)Nc2cccs2)cc1Cl | 5 | 7 | 3 | 1 | 7 | 30*
Cc1c2cc(O)c(=O)cc-2oc2cc(O)c(O)cc12 | 96* | 78* | 85* | 10 | 89* | 5
O=C(CSc1ccc(S(=O)(=O)N2CCCC2)cn1)Nc1ccc([N+](=O)[O-])cc1C(F)(F)F | -2 | x | 27* | 0 | -5 | -2
O=c1c2cc(N3CCOCC3)ccc2[nH]c(=S)n1Cc1cccc(Cl)c1 | 6 | 13 | 3 | -1 | 10 | 31*
CCCc1[nH]n(-c2ccc([N+](=O)[O-])cc2)c(=O)c1C=NCCc1c[nH]c2ccccc12 | -1 | 5 | 3 | 8 | 1 | 22*
COc1ccccc1C=NNc1ccc([N+](=O)[O-])cn1 | -1 | x | 4 | 4 | -2 | 2
Cc1ccc(C(=O)NN=Cc2ccc(N3CCOCC3)cc2)c(C)c1 | x | x | x | -15 | x | x
N#Cc1c(N)sc2c1CCCCCC2 | 4 | 9 | 28* | 3 | 6 | 2
O=C(CCCN1C(=O)/C(=C\c2cccs2)SC1=S)Nc1cc([N+](=O)[O-])ccc1O | -4 | 9 | -8 | 2 | -18 | 23*
COc1cccc(C2Nc3cc(Cl)c(S(N)(=O)=O)cc3S(=O)(=O)N2)c1 (stereo not given) | -3 | 7 | 3 | 1 | 2 | 11*
NS(=O)(=O)c1ccc(CNC(=S)Nc2ccc(Cl)c(Cl)c2)cc1 | -10 | -4 | -4 | 2 | 2 | 12*
COc1ccc(NC(=O)N(C)C[C@H]2Oc3c(NC(=O)Nc4ccc(C(F)(F)F)cc4)cccc3C(=O)N([C@H](C)CO)C[C@@H]2C)cc1 | -3 | 1 | 36* | 0 | 7 | 16*
C=C(C)COc1ccc(-c2nc(N)ncc2-c2ccc(OC)cc2)c(O)c1 | x | x | x | 1 | x | x
CC(=NO)c1c(C)c2ccccc2n1C | x | x | x | 1 | x | x
OCc1nc2ccccc2n1N=Cc1cccs1 | x | x | x | 6 | x | x
COc1ccc(C(c2nnnn2C2CCCC2)N2CCN(C3CCCC3)CC2)cc1OC (stereo not given) | 1 | -1 | 3 | -3 | 11 | 11*
Cc1cccc(C(=O)Nc2ccc(C(=O)NN=Cc3ccc4c(c3)OCO4)cc2)c1 | x | x | x | -26 | x | x
